T cruzi growth-1: T. cruzi proliferation inhibition | T. cruzi beta-gal in NIH3T3, GalScreen luminescence, 90 h | inhibition, % at 8.34 µM | 77,000 tested, 5.9% active;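 active = mean inhibition above about 93%, with at least 55% of replicates each passing it, limit read from the data, passing the limit was not always enough; inconclusive = only one of those two conditions holds; inactive = neither condition holds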
GASC1 inh: inhibitors of human demethylase GASC-1 KDM4C; Q9H3R0; AID 720574; GST-KDM4C 2-372, H3K9me3 peptide, LANCE TR-FRET; inhibition, % at 12.5 µM; 96,000 tested, 0.15% active;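 active = mean replicate inhibition above about 25%, with at least 55% of replicates also reaching it, limit read from the data, passing the limit was not always enough; inconclusive = only one of those two conditions met; inactive = neither condition met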
Target sequence (Q9H3R0 2-372 limits assumed): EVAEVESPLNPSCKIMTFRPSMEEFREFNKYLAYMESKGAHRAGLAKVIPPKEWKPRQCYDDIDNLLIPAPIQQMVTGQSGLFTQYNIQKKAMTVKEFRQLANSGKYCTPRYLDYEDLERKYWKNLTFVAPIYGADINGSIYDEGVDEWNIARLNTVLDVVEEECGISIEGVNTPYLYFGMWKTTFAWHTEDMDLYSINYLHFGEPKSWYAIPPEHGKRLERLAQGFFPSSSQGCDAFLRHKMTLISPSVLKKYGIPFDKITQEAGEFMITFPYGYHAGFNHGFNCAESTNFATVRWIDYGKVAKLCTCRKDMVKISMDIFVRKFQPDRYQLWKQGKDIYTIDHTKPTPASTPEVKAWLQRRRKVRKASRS
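System: N-terminal GST-fused human GASC-1 (KDM4C) fragment, residues 2-372 / Amount: 10 nM GST-KDM4C in enzyme reaction / Also added: H3K9me3 peptide with Fe(II)/2OG / Times: 30 min demethylation and 1 h detection at room temperature / Signal: LANCE TR-FRET / Read-out basis: Fall in 671/618 emission ratio as inhibition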
IDH1 R132H inh: blocks human IDH1 R132H reductase activity; O75874; diaphorase/resazurin fluorescence, 60 min; inhibition, % at 10 µM; 70,000 tested, 0.18% active; AID 624101; in the data active = inhibition above about 34%; inconclusive = no clear call, values can overlap the other calls; inactive = below about 11%;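 note: 0% = DMSO and 100% = no enzyme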
T cruzi growth-2: Trypanosoma cruzi proliferation inhibition; 5,600 tested, 72% active; T. cruzi beta-gal in NIH3T3, GalScreen luminescence, 90 h; inhibition, % at 8.35 µM; shares compounds with T cruzi growth-1;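 active = mean replicate inhibition above about 95% and at least 55% of replicates individually reaching it, limit read from the data; inconclusive = only one of the two criteria is met; inactive = neither criterion is met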
T cruzi growth-3: inhibitors of T. cruzi proliferation; shares compounds with T cruzi growth-1; T. cruzi beta-gal in NIH3T3, GalScreen luminescence, 90 h; inhibition, % at 2.09 µM; 5,600 tested, 21% active;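 active = mean inhibition above about 95%, with at least 55% of replicates also reaching it, limit read from the data; inconclusive = meets just one of the two conditions; inactive = meets neither condition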;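 note: plate controls were neutral control median for no effect and positive control median for full effect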
3T3 cytotox: NIH/3T3 (mouse) viability loss; shares compounds with T cruzi growth-1; NIH/3T3 viability, CellTiter-Glo ATP luminescence, 90 h; cytotoxicity (signal decrease), % at 8.35 µM; 5,600 tested, 14% active; AID 651742;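 active = mean signal decrease across replicates above about 35% based on untreated-well scatter, with enough replicates individually passing, limit read from the data; inconclusive = no rule stated though some were filed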;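 note: 0% = median of neutral control wells and 100% = median of positive control wells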
NIH3T3 tox 2: NIH/3T3 (mouse) viability loss. shares compounds with T cruzi growth-1. NIH/3T3 viability, CellTiter-Glo ATP luminescence, 90 h. inhibition, % at 24.9 µM. 5,600 tested, 56% active;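 active = mean loss of cell viability signal at or above a set limit, and enough replicates individually reaching it; inconclusive = meets only the mean limit or only the replicate share; inactive = meets neither condition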;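 note: 0% = median of neutral control wells and 100% = median of positive control wells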
* = called active by the depositor; ? = inconclusive; . = no result shown. This is one part of a sample in which hits are shown more often than they occur.

SMILES	T cruzi growth-1	GASC1 inh	IDH1 R132H inh	T cruzi growth-2	T cruzi growth-3	3T3 cytotox	NIH3T3 tox 2
CN(C(=S)Nc1ccccc1)C1CCC(C2OCCO2)CC1O (centres undefined)	.	.	1	.	.	.	.
CC(C)CC#Cc1ccc2c(c1)O[C@H](CN(C)C(=O)c1ccccc1)[C@@H](C)CN([C@@H](C)CO)S2(=O)=O	122*	-4	0	102*	93	34	105*
O=C1c2ccccc2C2CC(c3cc(Cl)ccc3Cl)=NN12 (centres undefined)	.	.	0	.	.	.	.
O=C1C(=O)N(CCN2CCOCC2)C(c2ccc(Cl)cc2)C1C(=O)c1ccco1 (centres undefined)	.	.	1	.	.	.	.
COc1cccc2c1OC1=C(C(=O)CC(C)(C)C1)C2CC(=O)c1ccc(O)cc1 (centres undefined)	.	.	0	.	.	.	.
CN1c2ccc(-c3ccccc3)cc2[C@@H]2[C@@H](CCN2C(=O)Cc2ccccn2)[C@@H]1CO	99*	1	.	105*	58	-8	-6
CCCC#Cc1ccc2c(c1)O[C@H](CN(C)Cc1cncnc1)[C@H](C)CN([C@@H](C)CO)S2(=O)=O	40	3	-2	.	.	.	.
Cc1c(Br)ccc(NC(=O)CSc2nnc(-c3ccc(Cl)cc3)n2C)c1C	.	.	0	.	.	.	.
CC(C)CC(NS(=O)(=O)c1ccc(C(C)(C)C)cc1)C(=O)O (centres undefined)	.	.	0	.	.	.	.
C[C@H]1CN([C@@H](C)CO)C(=O)Cc2cc(NC(=O)C3CC3)ccc2O[C@@H]1CN(C)Cc1ccc(Cl)c(Cl)c1	60	0	1	.	.	.	.
C[C@H]1CCCCO[C@H](CN(C)C(=O)Nc2ccc(C(F)(F)F)cc2)[C@@H](C)CN([C@@H](C)CO)C(=O)c2cc(NC(=O)Nc3ccc(C(F)(F)F)cc3)ccc2O1	118*	0	.	109*	107*	5	13
CCCC#Cc1ccc([C@@H]2[C@@H](CO)N(C(=O)C3CCOCC3)[C@H]2C#N)cc1	74	0	.	.	.	.	.
C[C@H](CO)N1C[C@H](C)[C@H](CN(C)S(=O)(=O)c2cccs2)Oc2c(NC(=O)Nc3ccc(F)cc3)cccc2C1=O	4	-1	-3	.	.	.	.
CC(=O)N1[C@@H]2Cn3c(ccc(C4=CCCCC4)c3=O)[C@H]1[C@@H](C(=O)N[C@H](C)c1ccccc1)[C@@H]2CO	24	1	.	.	.	.	.
C/C=C/c1ccc([C@@H]2[C@@H](C#N)N(c3nc(CC)cs3)[C@H]2CO)cc1	93	-2	.	.	.	.	.
C[C@H](CO)N1C[C@H](C)[C@H](CN(C)Cc2ccncc2)Oc2ncc(-c3cc4ccccc4o3)cc2C1=O	92	1	0	.	.	.	.
COc1ccc(NC(=O)CNC(=O)c2ccc(C(C)(C)C)cc2)cc1	.	.	0	.	.	.	.
C[C@H]1CN([C@@H](C)CO)C(=O)Cc2cc(NS(=O)(=O)c3ccc(F)cc3)ccc2O[C@H]1CN(C)CC1CC1	.	-1	0	.	.	.	.
C[C@H](CO)N1C[C@H](C)[C@@H](CN(C)Cc2ccncc2)Oc2cc(C#C[C@@H](C)O)ccc2S1(=O)=O	75	4	.	.	.	.	.
CC(C)C#Cc1ccc([C@H]2[C@@H](CO)N(C(=O)C3CCC3)[C@H]2C#N)cc1	37	-1	.	.	.	.	.
COc1ccc(NC(=O)CSc2nc(C(C)(C)C)cs2)cc1	.	.	1	.	.	.	.
CC(C)C#Cc1ccc2c(c1)O[C@@H](CN(C)Cc1cccnc1)[C@@H](C)CN([C@@H](C)CO)S2(=O)=O	97	2	.	.	.	.	.
CC(C)NC(=O)N1[C@@H](C#N)[C@H](c2ccc(C#CC3CCCC3)cc2)[C@@H]1CO	100*	5	.	106*	50	0	52*
CN1c2ccc(-c3ccc(F)cc3)cc2[C@@H]2[C@@H](CCN2C(=O)Cc2ccccn2)[C@H]1CO	10	0	.	.	.	.	.
Cc1ccc(S(=O)(=O)N(C)CC(=O)Nc2ccccc2C(N)=O)cc1	.	.	0	.	.	.	.
SMILES	T cruzi growth-1	GASC1 inh	IDH1 R132H inh	T cruzi growth-2	T cruzi growth-3	3T3 cytotox	NIH3T3 tox 2
CC(C)CC#Cc1ccc2c(c1)O[C@@H](CN(C)Cc1ccccn1)[C@H](C)CN([C@H](C)CO)S2(=O)=O	123*	5	-1	104*	65	19	105*
COc1ccccc1-c1ccc2c(c1)[C@H]1[C@H](CCN1C(=O)C1CC1)[C@@H](CO)N2	98*	-1	.	107*	88	-7	1
COC(=O)c1c(NC(=O)Cn2ccc([N+](=O)[O-])n2)sc2c1CCCC2	.	.	0	.	.	.	.
C[C@H]1CN([C@@H](C)CO)C(=O)c2cc(C#CC3CCCCC3)cnc2O[C@H]1CN(C)S(=O)(=O)c1cccc(F)c1	.	-2	-3	.	.	.	.
COc1ccc(S(=O)(=O)N(C)C[C@@H]2OCCCC[C@@H](C)Oc3ccc(NS(=O)(=O)c4ccc(F)cc4)cc3C(=O)N([C@H](C)CO)C[C@H]2C)cc1	101*	0	.	111*	67	22	-6
COc1ccccc1NC(=O)N1CCCCN2[C@H](C1)[C@H](c1ccc(-c3ccc(C)cc3)cc1)[C@@H]2CO	113*	1	.	111*	73	16	28*
C/C=C/c1cnc2c(c1)C(=O)N([C@@H](C)CO)C[C@H](C)[C@H](CN(C)Cc1ccc(F)cc1)O2	114*	5	0	75	18	23	48*
Cc1ccc(S(=O)(=O)Nc2ccc3c(c2)C(=O)N([C@H](C)CO)C[C@H](C)[C@@H](CN(C)C(=O)Nc2cccc4ccccc24)OCCCC[C@H](C)O3)cc1	99*	-1	.	110*	105*	-28	-9
CCCC#Cc1ccc([C@@H]2[C@@H](C#N)N(C(=O)C3CCCC3)[C@H]2CO)cc1	102*	2	.	96*	102*	24	39*
COCC#Cc1ccc2c(c1)O[C@@H](CN(C)Cc1cccnc1)[C@H](C)CN([C@H](C)CO)S2(=O)=O	52	-2	16	.	.	.	.
COc1ccccc1-c1ccc2c(c1)O[C@@H](CN(C)S(=O)(=O)c1ccc(F)cc1)[C@@H](C)CN([C@H](C)CO)S2(=O)=O	106*	0	0	99*	90	?	64*
O=C(CCn1[nH]c(=O)c2ccccc2c1=O)NCc1ccccc1	.	.	0	.	.	.	.
CCOC(=O)c1cnc2c(C(F)(F)F)cccc2c1NCCO	.	.	-1	.	.	.	.
